This is a sample that favours compounds with a hit; in the whole collection about 2.4% have one here.
697 NFkB inh – inhibitors of PMA/ionomycin-induced NF-kB reporter, 697 cells, primary screen, B-cell NF-kB inhibitor project, cell-based, luminescence, uHTS; 697 B-cell NF-kB luciferase reporter, 16 h; inhibition, % at 4 µM; 330,000 tested, 0.33% active; AID 435022, 2010; in the data active = inhibition above about 35%
NR2E3 ag-1 – inhibitors of NR2E3-RetCOR corepressor binding, primary screen, NR2E3 agonist project, biochemical, TR-FRET, GST-NR2E3, biotin-RetCOR; 1536-well; inhibition of corepressor binding, % at 4.78 µM; 320,000 tested, 0.12% active; AID 2300, 2010;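 active = percent inhibition above the cutoff of mean plus 3 SD of all tested compounds, set per screening campaign, cut at about 20% in these data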;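 note: 0% = DMSO wells and 100% = biotin wells as full block of FRET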
Target sequence (Q9Y5X4 whole entry, looked up): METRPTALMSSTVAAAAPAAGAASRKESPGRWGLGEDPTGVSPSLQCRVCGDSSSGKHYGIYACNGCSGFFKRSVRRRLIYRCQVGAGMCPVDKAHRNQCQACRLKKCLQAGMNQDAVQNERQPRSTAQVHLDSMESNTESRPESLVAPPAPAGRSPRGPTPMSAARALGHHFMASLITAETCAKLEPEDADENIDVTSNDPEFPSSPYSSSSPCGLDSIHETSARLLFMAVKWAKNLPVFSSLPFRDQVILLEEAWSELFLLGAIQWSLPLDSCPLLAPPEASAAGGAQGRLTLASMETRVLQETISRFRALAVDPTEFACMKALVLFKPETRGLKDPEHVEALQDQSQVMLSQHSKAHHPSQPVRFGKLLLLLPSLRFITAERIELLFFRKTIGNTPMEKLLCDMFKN
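Material: NR2E3–RetCOR corepressor complex / Amount: 1.35 nM GST-NR2E3 / Medium: Tris pH 7.5 / Compound: single nominal compound dose of 4.8 µM / Incubation: 5 h at 4 °C / Technique: TR-FRET, Eu(K)-anti-GST donor, streptavidin-D2 acceptor, ex 340, em 617/671 nm / Read-out basis: percent loss of FRET ratio relative to control wells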
MPTP block – mitochondrial permeability transition pore inhibitors, primary screen, biochemical, isolated mouse mitochondria, absorbance | Ca2+ swelling absorbance, 30 min | inhibition, % at 10 µM | 360,000 tested, 1.4% active | AID 602449, 2012;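 active = inhibition of 50% or more, scaled per plate between neutral and stimulator controls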;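 note: 0% = DMSO wells given calcium and 100% = 1 mM EGTA wells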
aDG glyco act – activators of alpha-DG glycosylation, primary screen, uHTS, Pro5-aDG cells, AlphaScreen; activation, % at 10 µM; 360,000 tested, 0.22% active; AID 624168, 2012; alpha-DG glycosylation AlphaScreen (IIH6); 0% Pro5, 100% B10-LARGE cell signal;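 active = activation of at least 8% versus controls, or a plate z-score of at least 8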;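 note: Pro5 are CHO cells carrying HIG-tagged alpha-DG that lacks glycosylation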
NR2E3 ag-2 – NR2E3 agonists in two-hybrid cells, primary screen, cell-based, luminescence, CHO-S, Gal4-NCOR/VP16-NR2E3; Photoreceptor-specific nuclear receptor (Homo sapiens), Q9Y5X4; luciferase; inhibition of corepressor binding, % at 3.98 µM; 360,000 tested, 0.35% active; AID 602229, 2012;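 active = inhibition above the mean of all tested compounds plus 3 SD, cut at about 70% in these data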;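 note: 0% = DMSO with NR2E3 transfected cells and 100% = cells lacking NR2E3 construct; higher means lower luciferase signal from less NR2E3 corepressor binding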
Jurkat NFkB inh – inhibitors of induced NF-kB luciferase reporter, primary screen, TCR NF-kB activation inhibitor project, cell-based, luminescence, uHTS | Jurkat, PMA/ionomycin-induced NF-kB luciferase reporter | inhibition, % at 4 µM | 330,000 tested, 0.53% active | AID 435003, 2010; in the data active = inhibition above about 50%
NR2E3 ag confirm – NR2E3 agonist confirmation in cells, cell-based, luminescence, CHO-S two-hybrid; AID 624378, 2012; CHO-S mammalian two-hybrid NR2E3-NCOR, luciferase luminescence; inhibition, % at 3.98 µM; 2,300 tested, 51% active; shares compounds with NR2E3 ag-2;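 active = average inhibition above a cutoff equal to the mean inhibition of all tested compounds plus one SD, cut at about 70% in these data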;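 note: 0% = DMSO in NR2E3 cells and 100% = DMSO in cells lacking NR2E3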
GAL4-VP16 luc – GAL4-VP16 reporter modulators, confirmation, counter-screen for NR2E3 agonist project, cell-based, luminescence, CHO-S, high throughput | CHO-S GAL4-VP16 luciferase reporter | inhibition, % at 3.98 µM | 2,300 tested, 29% active | shares compounds with NR2E3 ag-2 | AID 624379, 2012;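 active = mean inhibition above a cutoff equal to the average over all tested compounds plus one standard deviation, cut at about 70% in these data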;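 note: luciferase from a UAS reporter driven by GAL4-VP16 transactivation; 0% = DMSO with VP16-transfected cells and 100% = DMSO with cells lacking VP16; higher means less reporter light so more repression of VP16 activity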
The depositor's hits bear a star; · = not tested or not shown.

SMILES	697 NFkB inh	NR2E3 ag-1	MPTP block	aDG glyco act	NR2E3 ag-2	Jurkat NFkB inh	NR2E3 ag confirm	GAL4-VP16 luc
CCCCN(C(C)=O)c1ccc2c(c1)C1CC2CCN1C(=O)OCc1ccccc1 (stereo not given)	·	·	6	1	68	·	91*	69
COc1cnc(-c2ccccn2)nc1Sc1ccc(Cl)cc1	-39	1	1	2	70	-9	12	-24
S=C(NCCc1ccccc1)NCCc1ccccc1	-85	0	4	0	-86	-96	·	·
COc1ccc(S(=O)(=O)Nc2cccc3c2O[C@H](CN(C)C(=O)Nc2c(C)noc2C)[C@@H](C)CN([C@H](C)CO)C3=O)cc1	18	·	-2	0	-13	3	·	·
CN(Cc1ccccc1Cl)C(=O)CNC(=O)C12CC3CC(CC(C3)C1)C2	13	·	0	0	-5	-54	·	·
COc1ccc(N(C(=O)CNC(=O)c2ccco2)C(C(=O)NC2CCCCC2)c2cccnc2)cc1 (stereo not given)	25	2	2	0	-16	-1	·	·
c1ccc(OCCSc2nc3ccccc3[nH]2)cc1	-19	3	-6	0	-72	-7	·	·
Cc1ccc(S(=O)(=O)N2[C@@H](c3cccc(Cl)c3)C(C(=O)O)=CC[C@H]2c2ccc(C(C)C)cc2)cc1	12	1	4	0	73*	16	23	27
COc1ccc(C2/C=C\CN(C(=O)NC(C)C)CC(=O)N2Cc2ccc(F)cc2)cc1 (stereo not given)	2	5	1	0	-27	4	·	·
Cc1cccc(C)c1OCc1cc(C(=O)NCC2CCCCC2)no1	7	-1	0	0	-25	14	·	·
CCOC(=O)c1oc2cc(O)c(CC)cc2c(=O)c1-c1cscn1	9	1	-1	0	1	-7	·	·
COc1ccc(-c2cc(-c3ccc(OC)c(OC)c3)n[nH]2)c(O)c1	-59	0	8	0	-113	-105	·	·
O=C(CSc1ccc(-c2ccc(F)cc2)nn1)N1CCCc2ccccc21	-2	1	0	0	58	-3	-7	-26
O=C1NC(=S)S/C1=C\c1cc(Cl)cc(Cl)c1O	·	·	8	0	66	·	73*	60
CCOC(=O)N1CCN(S(=O)(=O)c2ccc(C(=O)Nc3nc4ccccc4s3)cc2)CC1	-69	0	43	0	-17	-26	·	·
CCN(CC)S(=O)(=O)c1ccc(N/N=C/c2cc(OC)c(OC)cc2OC)nc1	-2	-2	2	0	7	3	·	·
COc1ccc(/C=C(\C#N)C(=O)N2COCC2(C)C)cc1	-8	-1	1	0	-22	-7	·	·
Oc1ccccc1C=NNc1nc2ccccc2s1	·	·	20	0	-174	·	·	·
Cc1cc(C)c(S(=O)(=O)c2ccccc2Cl)c(=O)[nH]1	-2	-1	0	0	-14	-13	·	·
O=C1CN(C(=O)COC(=O)[C@@H]2CCCN2S(=O)(=O)c2ccc(Cl)cc2)c2ccccc2N1	-14	·	1	0	-14	20	·	·
N#C/C(=C(/O)CN1CCOCC1)c1nc2ccccc2s1	6	-1	0	0	-35	-1	·	·
CCCCOc1ccc(C2=CSC3=NCCN23)cc1[N+](=O)[O-]	-17	2	-1	0	-38	-20	·	·
Cc1cc(NC(=O)CSc2[nH]c(=O)cc(C(F)(F)F)c2C#N)no1	22	1	1	0	7	-9	·	·
Fc1ccccc1-c1nc(-c2ccncc2)no1	-138	2	-1	0	-126	-87	·	·
CNc1sc(C(=O)c2cccs2)c(N)c1-c1nc2ccccc2s1	-37	7	3	1	51	-6	-16	-40
SMILES	697 NFkB inh	NR2E3 ag-1	MPTP block	aDG glyco act	NR2E3 ag-2	Jurkat NFkB inh	NR2E3 ag confirm	GAL4-VP16 luc
CC(=O)/C(=N/Nc1ccccc1)N1CCOCC1	11	-2	0	0	2	1	·	·
O=[N+]([O-])c1ccc(N2CCN(C(=S)Nc3ccc(F)cc3F)CC2)cc1	-18	1	1	1	74*	4	73*	62
Cc1ccc(S(=O)(=O)N2[C@@H](c3ccc(F)cc3)C(C(=O)O)=CC[C@H]2c2ccc(C(C)C)cc2)cc1	-27	2	2	0	73*	-12	30	50
O=C(N/N=C/c1ccncc1)c1cccc(S(=O)(=O)Nc2ccc(Cl)cc2)c1	9	1	5	0	11	9	·	·
CC(C)c1ccc(CC(=O)N2CCC2(C)C(=O)Nc2cccc(C#N)c2)cc1 (stereo not given)	·	·	2	2	52	·	17	30
Cc1noc(C)c1S(=O)(=O)Nc1ccc(C(=O)N2CCN(c3ccc(Cl)cc3)CC2)cc1	-16	-1	-1	1	65	1	86*	53
CN(c1nc2ccccc2[nH]c1=O)C1CCCCC1	-13	2	4	2	55	0	90*	73*
COc1ccc(/C=C2\SC(N3CCCCC3)=NC2=O)cc1OC	-1	-2	-1	0	-32	-13	·	·
CC(=O)c1c(C)[nH]c(C(=O)OCC(=O)c2ccc(Br)cc2)c1C	·	·	0	1	57	·	86*	56
CN(CC(=O)Nc1cccc(F)c1)C(=O)c1ccc(N2CCCC2)c([N+](=O)[O-])c1	7	-4	3	0	63	-22	19	23
CC(OC(=O)CCN=C1NS(=O)(=O)c2ccccc21)C(=O)Nc1ccc(S(N)(=O)=O)cc1 (stereo not given)	12	-4	-1	0	13	-2	·	·
Cc1ncc(C[n+]2ccc(C)c(C)c2)c(N)n1	13	4	0	0	5	5	·	·
CC(Oc1ccc(Br)cc1)c1nc2c3ccccc3nc(=S)n2[nH]1 (stereo not given)	-17	-1	6	0	83*	8	89*	41
NC(=O)c1nn(-c2ccccc2)nc1NC(=O)CSc1nnnn1-c1ccc(Cl)cc1	14	-3	-15	0	92*	-13	97*	26
CC(C)NC(=O)C1CCN(C2CCN(Cc3ccc4cccc(F)c4n3)CC2)CC1	-1	0	0	0	-43	3	·	·
CCOC(=O)c1ccc(NC(=S)NC(=O)C2CCCC2)cc1	0	5	1	1	-2	2	·	·

Bioassay records (PubChem)
